Assay outcomes as filed in PubChem BioAssay.
PGC1a acetyl up = raises PGC1a acetylation signal in U2OS cells; U2OS PGC1a acetylation AlphaScreen, overnight; activation, % at 15.6 µM; 0.21% of 350,000 active; AID 651723;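 active = every replicate reaching activation of at least 50%, whatever the mean replicate activation; inconclusive = replicates that disagree or another doubt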;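 note: hits raise the AlphaScreen acetylation signal above neutral controls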
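System: flag-PGC1a/GCN5 U2OS cells / Input: 7000 cells/well / Compound: single test concentration per compound / Incubation: overnight compound treatment, 37 °C / Technique: AlphaScreen on lysates with anti-acetyl-lysine antibody, acceptor and donor beads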
G6PC hep suppr = hepatocyte G6PC expression change via PGC-1a acetylation activation | shares compounds with PGC1a acetyl up | G6PC suppression (normalized activity, % of positive control; higher = more suppression), % at 26 µM | 240 tested, under 10 active | primary mouse hepatocytes, G6PC mRNA qPCR, forskolin | AID 743463;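 active = dose curves showing G6PC suppression whose half-maximal dose is at most twice the top valid dose; inconclusive = flat curves with moderate negative activity, or unreliable fits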;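 note: G6PC expression relative to GAPDH housekeeping gene as delta delta Ct; 0% = median of neutral control wells and 100% = median of positive control wells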
Hep PCK1 suppr = PGC-1a acetylation activators affecting PCK1 expression in hepatocytes. shares compounds with PGC1a acetyl up. primary mouse hepatocytes, PCK1 mRNA qPCR, forskolin-stimulated. PCK1 expression decrease, unspecified at 26 µM. 230 tested, under 10 active. AID 743465;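 active = compounds lowering PCK1 expression whose fitted half-maximal concentration is at most twice the top tested dose; inconclusive = flat fit with moderate opposite-direction effect, or poor fit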;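 note: values are delta delta Ct of PCK1 relative to GAPDH; higher delta delta Ct means lower PCK1 expression so positive values indicate hits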
PGC1a hep suppr = PGC-1a acetylation activator altering hepatocyte PGC-1a expression | shares compounds with PGC1a acetyl up | primary mouse hepatocytes, PGC-1a mRNA qPCR, forskolin; top dose 26 µM | max activity (PGC-1a expression decrease), % | 240 tested, under 10 active | AID 743467;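 active = compound lowering PGC-1a expression with fitted half-maximal concentration at most twice its top tested dose; inconclusive = flat curve with moderate opposite-direction effect, or poor fit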;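 note: 0% = neutral control wells median and 100% = positive control wells median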
Starred values were filed as active, the others as inactive; i = inactive; ? = inconclusive; nt = no result shown; [ ] = another dose, or the depositor's remark. Not all results are given here.

SMILES	PGC1a acetyl up	G6PC hep suppr	Hep PCK1 suppr	PGC1a hep suppr
COc1ccc(N(C(=O)c2csnn2)C(C(=O)NC2CCCC2)c2cccs2)cc1 (stereo not drawn)	53*	33	nt	?
CCCCCCCCCCCCS[C@H]1CS(=O)(=O)C[C@@H]1O	-43	nt	nt	nt
COc1ccccc1-c1ccc([C@@H]2[C@@H](CO)N(C(C)=O)C23CN(C(C)=O)C3)cc1	-55	nt	nt	nt
CC1(C)CC(=O)C(N=Nc2cc(Cl)c(Cl)c(Cl)c2)=C(O)C1	-48	nt	nt	nt
CC(=O)c1cc(-c2ccccc2)n(CCC(=O)NC2CCCCC2)c1C	?	-16	18	35
COc1ccc(CN(CCC(C)C)S(=O)(=O)c2ccccc2Br)cc1	74*	nt	51	99
Cc1cc(Nc2ccccc2)cc(=O)n1C	-59	nt	nt	nt
COc1ccc(CCNc2ccc(C(CC(N)=O)NC(=O)c3cc(C)cc(C)c3)cc2[N+](=O)[O-])cc1 (stereo not drawn)	-46	nt	nt	nt
CCn1nc(C)c(CN2CCc3c([nH]c4ccccc34)C2C(C)(C)C)c1C (stereo not drawn)	150*	-24	?	51
Nc1nc(F)nc2c1ncn2[C@@H]1O[C@H](CO)[C@@H](O)[C@H]1O	-83	nt	nt	nt
C[C@@H]1CN([C@@H](C)CO)C(=O)c2cc(NS(C)(=O)=O)ccc2O[C@@H](C)CCCCO[C@H]1CN(C)C(=O)Nc1ccc(F)cc1	-48	nt	nt	nt
O=C(Cc1ccccn1)NCC[C@H]1CC[C@H](NC(=O)Nc2ccc(C(F)(F)F)cc2)[C@H](CO)O1	-48	nt	nt	nt
COc1ccc(OCCc2nnc(N)s2)cc1	-43	nt	nt	nt
CC(=O)N(C)C[C@H]1Oc2ncc(C#CCc3ccccc3)cc2C(=O)N([C@@H](C)CO)C[C@H]1C	-52	nt	nt	nt
CC(C)n1c(N2CCN(CC(=O)NCc3cccs3)CC2)nc2ccccc21	nt	35	26	68
Cn1c(SCc2ccon2)nc2ccccc2c1=O	-49	nt	nt	nt
Cc1cc(C(=O)NNS(=O)(=O)c2ccc(F)cc2)nn1C(C)(C)C	456*	nt	-0.84	10
Cc1cc(Cn2nc(C(=O)NCc3cccc(C(F)(F)F)c3)cc2-c2ccccc2)on1	78*	-60	?	30
COc1ccc2c([N+](=O)[O-])c(N3CCCC3)[nH]c2c1	-48	nt	nt	nt
C[C@@H](C(=O)Nc1nc2ccc(F)cc2s1)N1C(=O)C2CC=CCC2C1=O (stereo partly drawn)	-47	nt	nt	nt
CCOC(=O)CNC(=O)OC1CCN2Cc3ccccc3N=C12 (stereo not drawn)	-78	nt	nt	nt
CC(C)(O)c1cc(=O)sc2nc3ccccc3n12	-50	nt	nt	nt
CCOC(=O)c1ccc(NC(=O)N2CCc3ccccc3C2)cc1	?	25[8 µM]	22	117
O=C(Cc1ccccn1)NCC[C@H]1CC[C@@H](NC(=O)Nc2ccc(C(F)(F)F)cc2)[C@@H](CO)O1	-102	nt	nt	nt
Cc1sc(NC(=O)c2cccs2)nc1-c1ccccc1	80*	nt	3.4	22
SMILES	PGC1a acetyl up	G6PC hep suppr	Hep PCK1 suppr	PGC1a hep suppr
COc1ccc(-c2cnc3c(c2)C(=O)N([C@H](C)CO)C[C@H](C)[C@H](CN(C)S(=O)(=O)c2cccs2)O3)cc1	-50	nt	nt	nt
COc1cc(C2Nc3cccc4cccc(c34)N2)ccc1OC(C)=O	-56	nt	nt	nt
COCCn1c(C)c(C)c2c(NCCc3ccccc3)ncnc21	-51	nt	nt	nt
COc1cc(CN2CC3(CCN(S(=O)(=O)c4cccs4)CC3)c3c(n(C)c4cc(OC)ccc34)[C@H]2CO)cc(OC)c1	63*	nt	nt	nt
O=C(O)c1ccc2c(c1)OCCCO2	-44	nt	nt	nt
O=C(COc1cccnc1[N+](=O)[O-])NCCc1ccc(Cl)cc1	-49	nt	nt	nt
CCCCNC(=O)C1CCN(Cc2ccccn2)CC1	-46	nt	nt	nt
CCOC(=O)c1ccc(N2C(=O)CC(N3CCC(O)(c4ccc(Br)cc4)CC3)C2=O)cc1 (stereo not drawn)	-47	nt	nt	nt
COc1ccc2nc(C)cc(N/N=C/c3ccc(F)cc3)c2c1	-94	nt	nt	nt
Cc1ccc(C(=O)N2CCN(c3ccc(NC(=O)c4ccc(Br)o4)cc3)CC2)cc1	?	-37	-21	63
O=C(NCc1cccs1)C1Cc2c(-c3ccc(Cl)cc3)ccnc2O1 (stereo not drawn)	101*	13	6.5	48
CO[C@@H]1CN(C)C(=O)c2ccc(NC(=O)Nc3c(C)noc3C)cc2OC[C@H](C)N(CC2CC2)C[C@@H]1C	-101	nt	nt	nt
O=C(COC(=O)Cc1ccc(S(=O)(=O)N2CCOCC2)s1)NCCc1ccccc1	-41	nt	nt	nt
C=CCn1c(SCC(=O)Nc2ccc(C(=O)O)cc2)nnc1-c1cccnc1	-40	nt	nt	nt
CNC[C@H]1OCCCC[C@@H](C)Oc2ccc(NS(=O)(=O)c3ccccc3)cc2C(=O)N([C@H](C)CO)C[C@@H]1C	-49	nt	nt	nt
CC1(Cc2ccc(Cl)cc2)C(=O)Nc2c(Cl)ccc(Cl)c21 (stereo not drawn)	80*	-63	nt	?
Cc1ccc(S(=O)(=O)N(Cc2ccc(F)cc2)Cc2ccco2)cc1	71*	0	31	?
O=C(OCn1ncc(Br)c(Br)c1=O)c1ccc(F)cc1	-37	nt	nt	nt
CCCc1ccc(C(O)c2ncc(-c3cccc(F)c3)[nH]2)cc1 (stereo not drawn)	-43	nt	nt	nt
COc1ccc(Nc2nnc(-c3ccc(C(N)=O)cc3)c3ccccc23)cc1	89*	157	78	111
C#CCN(C[C@@H]1[C@@H](OC(=O)NCCCCCC)[C@@H](OC(=O)NCCCCCC)Cn2c(=O)ccc(=O)n21)S(=O)(=O)c1ccc(C)cc1	-92	nt	nt	nt
N#Cc1cccc(-c2ccc(C3[C@@H]4CN(Cc5ccccc5F)C[C@H]3N4)cc2)c1 (stereo partly drawn)	-48	nt	nt	nt
O=C(Cc1ccccc1)Nc1cccc(-c2nc3ncccc3o2)c1	122*	285	108	53
CCCOc1ccc2ccccc2c1/C=C1\SC(=O)NC1=O	-76	nt	nt	nt
C[C@@H]1CN([C@H](C)CO)C(=O)c2cc(NS(=O)(=O)c3ccc(F)cc3)ccc2O[C@H]1CN(C)Cc1ccc(C(F)(F)F)cc1	-56	nt	nt	nt
SMILES	PGC1a acetyl up	G6PC hep suppr	Hep PCK1 suppr	PGC1a hep suppr
CC(C)NC(=O)Nc1ccc2c(c1)C(=O)N([C@@H](C)CO)C[C@@H](C)[C@@H](CN(C)S(=O)(=O)c1ccccc1)OCCCC[C@H](C)O2	-105	nt	nt	nt
C[C@@H]1CN([C@H](C)CO)C(=O)c2c(c3ccccc3n2C)-c2ccccc2CO[C@@H]1CN(C)C(=O)c1ccc(F)cc1	78*	61[23.5 µM]	95[23.5 µM]	109
Cc1[nH]c(=O)[nH]c(=O)c1S(=O)(=O)Nc1ccc(F)c(Cl)c1	-47	nt	nt	nt
Cc1nnc(SCC(=O)N2CCC(c3noc4ccc(F)cc34)CC2)s1	-57	nt	nt	nt
COc1ccccc1Nc1nc(NCCC(C)C)nc(N)c1[N+](=O)[O-]	-47	nt	nt	nt
CCOc1ccc2nc(NCCCNC(=O)c3cc(OC)c(OC)c(OC)c3)c(C#N)cc2c1	-42	nt	nt	nt
COCCCNC(=O)c1cc(=O)n(Cc2ccc(Cl)cc2)c2ccccc12	-45	nt	nt	nt
O=C(CSc1nc2c(sc3ccccc32)c(=O)n1CCc1ccccc1)NCc1ccco1	-57	nt	nt	nt
Cc1ccc(NC(=O)c2c(C(F)(F)F)nn(C)c2SCc2ccc(Cl)cc2)cc1C	?	14[8 µM]	249	139
OC[C@@H]1CN(Cc2ccccc2)C[C@H](n2cnc3c(NCc4ccco4)ncnc32)O1	-101	nt	nt	nt
O=C(NCc1cccnc1)/C(=C\c1ccc(-c2ccc(Cl)c(Cl)c2)o1)S(=O)(=O)c1ccccc1	-59	nt	nt	nt
CN1CCN(C(=O)C[C@@H]2CC[C@@H]3[C@H](COC[C@H](O)CN3CC3CCCCC3)O2)CC1	-47	nt	nt	nt
O=C1c2ccccc2C(=O)c2c1oc(C(F)(F)F)c2C(=O)c1ccccc1	-45	nt	nt	nt
CC(=O)Nc1cc(C(=O)OCc2cccc([N+](=O)[O-])c2)ccc1C	-49	nt	nt	nt
